Screening results from PubChem BioAssay.
OXTR potentiate: potentiators of human oxytocin receptor | P30559 | CHO-OTR cells, Fluo-8 calcium fluorescence, potentiator mode; 0% = oxytocin EC15, 100% = EC100 | activation, % at 3 µM | actives 0.061% (n = 320,000) | AID 2445;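 active means activation above that plate's cutoff, the mean activation of tested compounds plus 3 SD, cut at about 6.6% in these data, passing the limit was not always enough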
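test system = CHO-OTR cells, human receptor | compound = single-point 3.0 µM | schedule = 6 min compound pre-incubation at room temperature, 100 s kinetic read | signal = Fluo-8 no-wash calcium dye fluorescence, excitation 470-495 nm, emission 515-575 nm | repeats = single well per compound, singlicate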
V1R ag counter: activates human V1a receptor in oxytocin agonist counter-screen; CHO-V1R cells, Fluo-8 calcium fluorescence, agonist mode; 0% DMSO, 100% 3 nM vasopressin; P37288; activation, % at 3 µM; actives 0.25% (n = 320,000);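 active means activation above the mean activation of all tested compounds plus 3 SD, per screening run, cut at about 20% in these data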;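 further: signal is peak over basal fluorescence ratio across a 100 second FLIPR read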
M4 ag: CHRM4 agonism in calcium assay; activation, % at 3 µM; CHO-K1 hM4/Gqi5, Fluo-8 calcium fluorescence; vehicle 0%, full acetylcholine response 100%; actives 0.14% (n = 360,000); AID 624127;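 active means activation above the run mean over all test wells plus 3 SD, cut at about 32% in these data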;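 further: peak over basal fluorescence ratio per well then scaled between controls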
Target sequence (P08173 whole entry, looked up): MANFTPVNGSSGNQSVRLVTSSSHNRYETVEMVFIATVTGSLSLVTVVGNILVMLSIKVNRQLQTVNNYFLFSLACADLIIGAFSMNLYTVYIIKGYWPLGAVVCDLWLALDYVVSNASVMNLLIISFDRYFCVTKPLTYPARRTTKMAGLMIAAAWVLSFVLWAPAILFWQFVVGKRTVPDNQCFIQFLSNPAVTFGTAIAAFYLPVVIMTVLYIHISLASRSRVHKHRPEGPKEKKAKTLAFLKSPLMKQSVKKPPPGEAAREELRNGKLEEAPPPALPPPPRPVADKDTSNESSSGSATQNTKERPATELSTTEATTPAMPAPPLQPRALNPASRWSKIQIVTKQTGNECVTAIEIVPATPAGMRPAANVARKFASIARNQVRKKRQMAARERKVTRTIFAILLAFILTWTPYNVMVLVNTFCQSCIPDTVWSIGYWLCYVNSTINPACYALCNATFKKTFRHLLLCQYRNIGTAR
CHRM4 PAM: potentiates acetylcholine response at human M4 receptor. P08173. CHO-K1 hM4/Gqi5, Fluo-8 calcium fluorescence, ACh EC20; 0% = ACh EC20, 100% = maximal ACh. activation, % at 3 µM. actives 0.4% (n = 360,000). AID 624126;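 active means activation above its plate's cutoff, the mean activation of sample wells plus 3 SD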
OXTR ag: human OXTR agonism | CHO-OTR cells, Fluo-8 calcium fluorescence; normalized: DMSO 0%, oxytocin 100% | activation, % at 3 µM | actives 0.32% (n = 320,000) | AID 2435;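 active means activation above the mean of all tested compounds plus 3 SD, cutoff set per screening run, cut at about 20% in these data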;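 further: peak over basal fluorescence ratio from a 100 s FLIPR kinetic read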
M4 antag: CHRM4 antagonism in calcium assay. actives 0.73% (n = 360,000). CHO-hM4 cells, ACh EC80, Fluo-8 calcium fluorescence. AID 624125. inhibition, % at 3 µM. P08173;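 active means inhibition above its plate's cutoff, the mean inhibition of sample wells plus 3 SD, cut at about 27% in these data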
Of the large screens only hits and unclear results are named; the others gave an inactive call; ! = not confirmed by another sample. This is a sample that favours compounds with a hit; in the whole collection about 1.5% have one here.

CC(=O)C1=C(O)C(=O)N(c2cc(C(C)(C)C)on2)C1c1ccc(Br)cc1 (stereo unspecified)	CHRM4 PAM 30
COc1ccc(-c2csc(N(CCCN(C)C)C(=O)c3ccc(F)cc3)n2)cc1	CHRM4 PAM 50, M4 antag 35
CN(C)C(=O)C1CC(=O)OC12CCCCC2 (stereo unspecified)	none
CCOC(=O)c1ccc(Oc2c(C)oc3c(CN4CCN(C)CC4)c(O)ccc3c2=O)cc1	M4 antag 33
CC(=O)c1ccc(N2CCC(c3cc(-c4ccc(Cl)cc4Cl)n[nH]3)CC2)c([N+](=O)[O-])c1	M4 antag 34
O=C(O)c1cccc(S(=O)(=O)NCCC(c2ccccc2)c2ccccc2)c1	CHRM4 PAM 23.0
CN1CCN(S(=O)(=O)c2ccc(N3CCN(S(=O)(=O)/C=C/c4ccccc4)CC3)nc2)CC1	M4 antag 30.2
CN(C)c1ccc2nc3c(=O)[nH]c(=O)nc-3n(CC(O)C(O)C(O)CO)c2c1 (stereo unspecified)	V1R ag counter 35, M4 ag 48, OXTR ag 23
Cc1cccc(NC(=O)CSc2nnc(CNC(=O)c3ccco3)n2C)c1	none
Cn1c(=O)c(C(=O)COc2ccc(C#N)cc2)c(N)n(Cc2ccccc2)c1=O	V1R ag counter 28.3, OXTR ag 31.9
C[C@@H]1ON(C2CCCCC2)[C@H]2c3nc4ccccc4n3C[C@@H]12	none
O=C1C=C(O)c2cccc(O)c2C1=O	none
Cn1c(=O)c(NCCO)c2c3c(cccc31)C(=O)c1ccccc1-2	V1R ag counter 569, M4 ag 39, OXTR ag 522
COc1ccccc1CN1CCC(CNS(=O)(=O)c2cc(-c3cc(C)no3)ccc2OC)CC1	M4 antag 32
O=C(Nc1ccc(N2CCN(C(=O)c3cccs3)CC2)cc1)c1ccc(Br)o1	none
N#Cc1ccsc1NC(=O)c1cccc([N+](=O)[O-])c1	none
NCCCC(=O)N1c2ccccc2Sc2ccc(Cl)cc21	M4 antag 64
COc1ccc(OC)c(C2C=C(C34CC5CC(CC(C5)C3)C4)NC(=S)N2)c1 (stereo unspecified)	M4 antag 43
CCC1CCCCN1CCCNC(=O)Cn1ncc2c(C)n(Cc3ccccc3Cl)c(C)c2c1=O (stereo unspecified)	M4 antag 27.9
Cc1ccc([N+](=O)[O-])cc1N(CC(=O)Nc1ccc(S(=O)(=O)Nc2cccc(C(F)(F)F)c2)cc1)S(C)(=O)=O	none
CCCC(=O)c1ccc(O)cc1O	none (no result: OXTR potentiate, V1R ag counter, OXTR ag)
CN(C)c1nn(C(=O)Nc2cccc(C(F)(F)F)c2)cc1-c1ccccc1	M4 antag 27
O=C(C1CCCCC1)N1CCC2CC1c1cc(N3CCCCC3)ccc12 (stereo unspecified)	M4 antag 37.2 (no result: OXTR potentiate, V1R ag counter, OXTR ag)
CCOC(=O)Nc1ccc2c(c1)N(C(=O)N1CCN(C)CC1)c1ccccc1CC2	none
Cc1ccc(C2(C)NC(=O)N(CC(=O)Nc3ccc4c(c3)OCO4)C2=O)cc1 (stereo unspecified)	none
O=S(=O)(CCN1CCN(C(c2ccccc2)c2ccccc2)CC1)C(F)(F)F	M4 antag 47.7
O=C(COC(=O)CCSc1ccccc1)NCc1ccccc1	none
O=C(CN1C(=O)c2ccccc2S1(=O)=O)NCc1ccccc1	none
Cc1nc2nc(C)n(CCN3CCOCC3)c(=O)c2c(-c2cccc([N+](=O)[O-])c2)c1C(=O)CCCCCCCCCCN1CCC(c2ccccc2)(c2ccccc2)CC1	M4 antag 95 (no result: OXTR potentiate, V1R ag counter, OXTR ag)
Nc1ccc(C(=O)O)c(O)c1	M4 antag 43.2!
CC12CCC(C(=O)NCc3ccco3)(OC1=O)C2(C)C (stereo unspecified)	none
C=CCn1c(C)c(C(C)=O)c(N2CCCC2)nc1=S	M4 antag 72.0
CN1C2CCC1CC(NS(=O)(=O)c1ccc(C#N)cc1)C2 (stereo unspecified)	none
CCOC(=O)CSc1nnc(NC(=O)CCc2ccccc2)s1	CHRM4 PAM 21.3
Cn1nc(C(=O)Nc2cccc(C(F)(F)F)c2)ccc1=O	none
CN1CCN(C2Cc3cc(Cl)ccc3Sc3cc(F)ccc32)CC1 (stereo unspecified)	M4 antag 94
OCC1CCCN(c2nc(CN3CCCCC3)nc3scc(-c4ccccc4)c23)C1 (stereo unspecified)	none
CCN(CC)c1ccc(C(=C2C=CC(=[N+](CC)CC)C=C2)c2ccc(N(CC)CC)cc2)cc1	M4 antag 43 (no result: OXTR potentiate, V1R ag counter, OXTR ag)
Cc1cccc(-n2c(-c3ccncc3)n[nH]c2=S)c1	CHRM4 PAM 17.0
O=C(OCCN1CCOCC1)c1ccc(Cl)cc1Cl	CHRM4 PAM 14.6
COc1ccc2sc(-c3ccc(S(C)(=O)=O)cc3)c(C#CCO)c2c1	none
COc1cccc(CN(C)C(=O)c2cc(COc3ccc4ncccc4c3)on2)c1	M4 antag 33.7
COCCNC(=S)NNC(=O)c1ccco1	none
Cc1cccc(C)c1NC(=O)C(c1ccc(C#N)cc1)n1c(=O)c(-c2ccccc2)nc2ccccc21 (stereo unspecified)	CHRM4 PAM 23 (no result: OXTR potentiate, V1R ag counter, OXTR ag)
O=C(Nc1ncc(S(=O)(=O)c2ccc([N+](=O)[O-])cc2)s1)c1cccc2ccccc12	V1R ag counter 27, OXTR ag 32
COc1cc(CNCCO)cc(Br)c1OCc1ccccc1Cl	none
O=C(COC(=O)C1CC2CCCC(C1)C2=O)Nc1ccccc1 (stereo unspecified)	none
C[C@@H](CSc1ccc(Br)cc1)CN1CC[C@H](NC(=O)OCc2ccccc2)CCC1=O	M4 antag 28
O=C(N/N=C1\C2CN3CCN(C2)CC1(c1ccccc1)C3)c1ccc(F)cc1	none
Cc1cccc(C)c1C(OCCN(C)C)C1CCCCC1 (stereo unspecified)	M4 antag 77.0
COc1cc2sc(C)nc2c2sccc12	CHRM4 PAM 18
CC(C)(C)OC(=O)N1CCC(C(=O)Nc2cccc(C(=O)N3CCCCC3)c2)CC1	none (no result: OXTR potentiate, V1R ag counter, OXTR ag)
CCC(=O)OCC(=O)c1c(N)n(Cc2ccccc2)c(=O)n(C)c1=O	none
CC(C)(CN1CCN(c2ccccc2)CC1)NS(=O)(=O)c1ccccc1	M4 antag 31.1
CCOC(=O)c1c(S(=O)(=O)NCC(=O)Nc2cc(C)ccc2C)c(C)n(C)c1C	none
Cc1ccc(C(NC(=O)C2CCN(Cc3ccc(Oc4ccccc4)cc3)CC2)c2ccccn2)cc1 (stereo unspecified)	none (no result: OXTR potentiate, V1R ag counter, OXTR ag)
O=C(CCCN1C(=O)/C(=C\c2cccs2)SC1=S)Nc1cccc(C(=O)O)c1	CHRM4 PAM 21.1
CC(C)NC(=O)N(C)C[C@@H]1Oc2c(NC(=O)Nc3ccccc3)cccc2C(=O)N([C@H](C)CO)C[C@H]1C	none
Cc1noc(C)c1C(=O)OCC(=O)Nc1ncc(Cl)c(C)c1Cl	none
